# Legend:
# Cytochrome P450 1A2 [1] = target: T1, Cytochrome P450 1A2 (Homo sapiens, UniProt P05177); test: Activity of human recombinant CYP1A2 in supersomes assessed as intrinsic clearance for enzyme-mediated drug metabolism by LC/MS analysis
# T1 sequence (P05177 whole entry): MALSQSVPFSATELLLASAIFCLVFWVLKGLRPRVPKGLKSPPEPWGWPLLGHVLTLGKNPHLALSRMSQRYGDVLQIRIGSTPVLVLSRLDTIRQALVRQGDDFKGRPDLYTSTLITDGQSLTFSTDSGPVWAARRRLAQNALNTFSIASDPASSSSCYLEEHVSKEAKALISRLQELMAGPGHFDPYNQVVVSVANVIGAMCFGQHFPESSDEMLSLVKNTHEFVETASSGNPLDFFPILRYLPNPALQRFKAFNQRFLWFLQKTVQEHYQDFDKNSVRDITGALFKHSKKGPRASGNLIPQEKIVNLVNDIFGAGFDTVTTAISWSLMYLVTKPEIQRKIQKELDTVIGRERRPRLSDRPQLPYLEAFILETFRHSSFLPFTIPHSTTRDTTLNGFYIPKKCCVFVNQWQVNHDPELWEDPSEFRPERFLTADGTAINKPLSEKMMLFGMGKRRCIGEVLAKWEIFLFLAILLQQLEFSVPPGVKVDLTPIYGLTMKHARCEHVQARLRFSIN
# Cytochrome P450 2D6 [2] = target: T2, Cytochrome P450 2D6 (Homo sapiens, UniProt P10635); test: Activity of human recombinant CYP2D6 in supersomes assessed as intrinsic clearance for enzyme-mediated drug metabolism by LC/MS analysis
# CYP1A2 = test: Fraction unbound in human liver microsomes containing CYP1A2 after 60 mins; format: ADME
# CYP2C8 = test: Fraction unbound in human liver microsomes containing CYP2C8 after 60 mins; format: ADME
# CYP2D6 = test: Fraction unbound in human liver microsomes containing CYP2D6 after 60 mins; format: ADME
# CYP3A4 = test: Fraction unbound in human liver microsomes containing CYP3A4 after 60 mins; format: ADME
# CYP3A5 = test: Fraction unbound in human liver microsomes containing CYP3A5 after 60 mins; format: ADME
# Cytochrome P450 2C8 [3] = target: T3, Cytochrome P450 2C8 (Homo sapiens, UniProt P10632); test: Activity of human recombinant CYP2C8 in supersomes assessed as enzyme-mediated drug metabolism at 0.05 to 0.1 uM after 30 mins by LC/MS analysis; format: ADME; conditions: 0.5 h
# T3 sequence (P10632 whole entry): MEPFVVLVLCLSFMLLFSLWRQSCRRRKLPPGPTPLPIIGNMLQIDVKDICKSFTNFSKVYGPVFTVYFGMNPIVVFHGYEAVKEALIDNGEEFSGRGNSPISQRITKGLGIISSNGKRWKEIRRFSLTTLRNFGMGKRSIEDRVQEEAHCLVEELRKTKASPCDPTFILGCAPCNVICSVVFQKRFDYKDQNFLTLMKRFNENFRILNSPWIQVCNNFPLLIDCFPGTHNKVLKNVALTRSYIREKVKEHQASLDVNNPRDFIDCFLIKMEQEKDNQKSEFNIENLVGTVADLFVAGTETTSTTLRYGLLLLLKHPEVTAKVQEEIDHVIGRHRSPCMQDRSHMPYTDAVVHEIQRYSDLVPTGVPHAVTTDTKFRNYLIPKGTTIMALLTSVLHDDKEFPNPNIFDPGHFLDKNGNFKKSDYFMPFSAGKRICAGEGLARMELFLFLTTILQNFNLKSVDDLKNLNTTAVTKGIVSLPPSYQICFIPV
# Outline: (§1)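 Recombinant P450 (CYP1A2 50, CYP2C8 158, CYP2D6 72, CYP3A4 66, CYP3A5 50 pmol/ml; 0.5 mg/ml protein) incubated with 0.1 µM N-DMI, and also 0.05 µM with CYP2C8/3A4/3A5. Run in 0.1 M sodium phosphate pH 7.4 with 1 mM NADPH at 37°C, in triplicate. N-DMI depletion was followed by LC-MS/MS; k_dep was fitted over 0–30 min and CLint = k_dep/[P450].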
# Cytochrome P450 3A4 [4] = target: T4, Cytochrome P450 3A4 (Homo sapiens, UniProt P08684); test: Activity of human recombinant CYP3A4 in supersomes assessed as enzyme-mediated drug metabolism at 0.05 to 0.1 uM after 30 mins by LC/MS analysis; format: ADME; conditions: 0.5 h; outline: as §1
# Cytochrome P450 1A2 [5] = target: T1, Cytochrome P450 1A2; test: Activity of human recombinant CYP1A2 in supersomes assessed as enzyme-mediated drug metabolism at 0.05 to 0.1 uM after 30 mins by LC/MS analysis; format: ADME; conditions: 0.5 h; outline: as §1
# Cytochrome P450 2D6 [6] = target: T2, Cytochrome P450 2D6; test: Activity of human recombinant CYP2D6 in supersomes assessed as enzyme-mediated drug metabolism at 0.05 to 0.1 uM after 30 mins by LC/MS analysis; format: ADME; conditions: 0.5 h; outline: as §1
# Cytochrome P450 3A5 [7] = target: T5, Cytochrome P450 3A5 (Homo sapiens, UniProt P20815); test: Activity of human recombinant CYP3A5 in supersomes assessed as enzyme-mediated drug metabolism at 0.05 to 0.1 uM after 30 mins by LC/MS analysis; format: ADME; conditions: 0.5 h; outline: as §1
# Cytochrome P450 2C8 [8] = target: T3, Cytochrome P450 2C8; test: Activity of human recombinant CYP2C8 in supersomes assessed as intrinsic clearance for enzyme-mediated drug metabolism by LC/MS analysis; format: ADME
# Outline: (§2)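 N-DMI formation kinetics: imatinib 0.10–320 µM with CYP2C8 (33 pmol/ml, 4 min), CYP3A4 (13 pmol/ml, 3 min) or CYP3A5 (10 pmol/ml, 30 min), 0.1 mg/ml protein. Run in phosphate pH 7.4 with 1 mM NADPH at 37°C, in triplicate, read by LC-MS/MS. Fits used substrate-inhibition (CYP2C8, CYP3A4) or Michaelis–Menten (CYP3A5) models; CLint = Vmax/Km.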
# Cytochrome P450 3A4 [9] = target: T4, Cytochrome P450 3A4; test: Activity of human recombinant CYP3A4 in supersomes assessed as intrinsic clearance for enzyme-mediated drug metabolism by LC/MS analysis; format: ADME; outline: as §2
# Cytochrome P450 3A5 [10] = target: T5, Cytochrome P450 3A5; test: Activity of human recombinant CYP3A5 in supersomes assessed as intrinsic clearance for enzyme-mediated drug metabolism by LC/MS analysis; format: ADME; outline: as §2
# [11] = Oral bioavailability in chronic myeloid leukemia patient; format: ADME, organism-based; conditions: human, in vivo
# [12] = Cmax in chronic myeloid leukemia patient at 400 mg, qd by multiple dose study; format: ADME, organism-based; design: dose 400 mg; conditions: human, in vivo
# T2 sequence (P10635 whole entry): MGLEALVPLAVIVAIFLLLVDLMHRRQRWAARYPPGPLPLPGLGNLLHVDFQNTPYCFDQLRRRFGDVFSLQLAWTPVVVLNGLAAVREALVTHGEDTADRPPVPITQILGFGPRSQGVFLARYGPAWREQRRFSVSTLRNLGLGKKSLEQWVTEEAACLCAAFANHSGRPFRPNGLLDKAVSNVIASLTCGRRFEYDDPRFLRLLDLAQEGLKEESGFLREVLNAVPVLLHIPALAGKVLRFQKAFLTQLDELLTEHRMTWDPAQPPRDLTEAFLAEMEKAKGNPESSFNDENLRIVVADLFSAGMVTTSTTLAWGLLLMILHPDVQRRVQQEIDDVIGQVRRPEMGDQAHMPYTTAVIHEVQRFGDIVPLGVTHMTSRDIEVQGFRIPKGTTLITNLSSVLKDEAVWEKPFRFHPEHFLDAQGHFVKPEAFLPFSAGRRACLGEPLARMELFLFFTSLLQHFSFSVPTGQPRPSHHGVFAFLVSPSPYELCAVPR
# T4 sequence (P08684 whole entry): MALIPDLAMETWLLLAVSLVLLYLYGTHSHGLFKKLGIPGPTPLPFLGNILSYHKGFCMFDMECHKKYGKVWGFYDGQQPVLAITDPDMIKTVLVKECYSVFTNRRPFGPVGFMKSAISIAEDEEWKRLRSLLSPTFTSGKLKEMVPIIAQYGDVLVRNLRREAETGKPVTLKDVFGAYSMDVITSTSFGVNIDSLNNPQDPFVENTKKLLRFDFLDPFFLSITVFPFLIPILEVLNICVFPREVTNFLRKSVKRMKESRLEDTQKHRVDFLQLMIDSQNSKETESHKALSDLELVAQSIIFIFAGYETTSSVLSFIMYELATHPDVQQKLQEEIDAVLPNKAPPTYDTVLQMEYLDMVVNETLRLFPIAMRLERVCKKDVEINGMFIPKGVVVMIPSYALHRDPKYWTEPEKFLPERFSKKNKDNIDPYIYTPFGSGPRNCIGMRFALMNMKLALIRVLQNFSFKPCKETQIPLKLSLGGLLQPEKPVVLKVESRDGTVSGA
# T5 sequence (P20815 whole entry): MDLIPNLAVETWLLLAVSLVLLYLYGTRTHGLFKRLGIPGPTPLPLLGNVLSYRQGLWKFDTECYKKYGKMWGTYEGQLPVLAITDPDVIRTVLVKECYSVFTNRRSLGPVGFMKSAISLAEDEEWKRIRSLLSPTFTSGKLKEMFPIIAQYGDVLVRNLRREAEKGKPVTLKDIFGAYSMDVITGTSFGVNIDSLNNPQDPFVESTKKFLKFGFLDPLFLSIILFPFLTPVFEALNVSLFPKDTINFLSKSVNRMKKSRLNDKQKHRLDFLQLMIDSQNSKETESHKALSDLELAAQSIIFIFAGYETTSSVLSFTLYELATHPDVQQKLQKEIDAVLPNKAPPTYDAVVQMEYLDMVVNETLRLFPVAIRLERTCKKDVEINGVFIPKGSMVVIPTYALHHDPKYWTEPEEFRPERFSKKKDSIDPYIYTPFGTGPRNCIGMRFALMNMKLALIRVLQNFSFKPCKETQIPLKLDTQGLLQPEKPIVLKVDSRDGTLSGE
CL (Cytochrome P450 1A2 [1]),CL (Cytochrome P450 2D6 [2]),fraction unbound at 1 h (CYP1A2),fraction unbound at 1 h (CYP2C8),fraction unbound at 1 h (CYP2D6),fraction unbound at 1 h (CYP3A4),fraction unbound at 1 h (CYP3A5),Drug metabolism (Cytochrome P450 2C8 [3]),Drug metabolism (Cytochrome P450 3A4 [4]),Drug metabolism (Cytochrome P450 1A2 [5]),Drug metabolism (Cytochrome P450 2D6 [6]),Drug metabolism (Cytochrome P450 3A5 [7]),CL (Cytochrome P450 2C8 [8]),CL (Cytochrome P450 3A4 [9]),CL (Cytochrome P450 3A5 [10]),bioavailability [11],Cmax [12],SMILES
0.03 µL/min,0.05 µL/min,0.8,0.8,0.8,0.8,0.8,metabolite_detected,metabolite_detected,metabolite_not_detected,metabolite_not_detected,metabolite_not_detected,0.06 µL/min,0.5 µL/min,0.09 µL/min,–,–,CS(=O)(=O)O.Cc1ccc(NC(=O)c2ccc(CN3CCNCC3)cc2)cc1Nc1nccc(-c2cccnc2)n1
–,–,–,–,–,–,–,–,–,–,–,–,–,–,–,> 97%,2200 ng/mL,CS(=O)(=O)O.Cc1ccc(NC(=O)c2ccc(CN3CCN(C)CC3)cc2)cc1Nc1nccc(-c2cccnc2)n1 [IMATINIB MESYLATE]

# — ChEMBL document CHEMBL3525950, “Autoinhibition of CYP3A4 leads to important role of CYP2C8 in imatinib metabolism: variability in CYP2C8 activity may alter plasma concentrations and response” (Drug Metab Dispos, 2013)
